Active and inactive are the calls of the source. The calls are words filed in the database; no cut-off is given here.

System in one experiment: not listed separately
Description: Inhibition of DNA-dependent protein kinase at 2 uM. The method in brief: (§1)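 Compound in DMSO was added in place of water, at final concentrations of 1.6–4.0. The reaction was stopped with termination buffer and captured on a biotin membrane. After washing, scintillation counts gave percent inhibition relative to the full-reaction positive control (n = 3).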
On to `Cc1c(OCc2ccncc2)ccc2c(=O)nc(N3CCOCC3)oc12`, for which the inhibition result was “Active”.

As to `O=c1nc(N2CCOCC2)oc2c(-c3ccccc3)cccc12`, the inhibition result is “Active”.

System in the next experiment: not listed separately
Description: Inhibition of DNA-dependent protein kinase at 1.6 uM. In outline: as §1
Consider `Cc1c(OCc2ccccn2)ccc2c(=O)nc(N3CCOCC3)oc12`, for which the inhibition entry is “Active”.

System in the next experiment: not listed separately
The experiment can be described thus: Inhibition of DNA-dependent protein kinase at 4 uM. In outline:
as §1
Regarding `CN1CCN(CCOc2cccc3oc(N4CCOCC4)nc(=O)c23)CC1`, the inhibition entry is “inactive”.

For the compound `CN1CCN(CCOc2ccc3oc(N4CCOCC4)nc(=O)c3c2)CC1`, the inhibition result is “inactive”.

Consider `Cc1c(OCCN2CCN(C)CC2)ccc2c(=O)nc(N3CCOCC3)oc12`, for which the inhibition entry was “Active”.

Turning to `CN1CCN(CCOc2ccc3c(=O)nc(N4CCOCC4)oc3c2)CC1`, the inhibition entry is “Active”.

With `CN1CCN(CCOc2cccc3c(=O)nc(N4CCOCC4)oc23)CC1`, the inhibition result is “Active”.

With `Cc1c(OCc2cccnc2)ccc2c(=O)nc(N3CCOCC3)oc12`, the inhibition entry was “Active”.

The subject of a further experiment is Platelet. Description: Inhibition of collagen-induced platelet aggregation in human venous blood by optical method based aggregometry. The class given is functional, tissue-based.
Usually IC50 stands for the midpoint of a concentration-inhibition curve. The compound `O=c1nc(N2CCOCC2)oc2c(OCc3ccccc3)cccc12` came in with an IC50 of 53 µM.

In turn, `Cc1c(OCCBr)ccc2c(=O)nc(N3CCCCC3)oc12` came in with a half-inhibitory concentration (IC50) of 61 µM.

Consider `O=c1nc(N2CCOCC2)oc2cccc(OCCCl)c12`, for which the concentration for half-maximal inhibition (IC50) was ≥ 100 µM.

Regarding `CN1CCN(CCOc2cccc3oc(N4CCOCC4)nc(=O)c23)CC1`, the concentration for half-maximal inhibition (IC50) was ≥ 100 µM.

For the compound `CN1CCN(CCOc2ccc3oc(N4CCOCC4)nc(=O)c3c2)CC1`, the IC50 was ≥ 86 µM.

For `O=c1nc(N2CCOCC2)oc2ccc(OCCCl)cc12`, 87 µM corresponded to half-maximal inhibition (IC50).

`O=c1nc(N2CCOCC2)oc2cc(OCc3cccnc3)ccc12` came in with an IC50 of 70 µM.

Consider `Cc1c(OCc2ccncc2)ccc2c(=O)nc(N3CCOCC3)oc12`, for which 4 µM corresponded to half-maximal inhibition (IC50).

As to `O=c1nc(N2CCOCC2)oc2ccc(OCCBr)cc12`, the half-maximal inhibitory concentration (IC50) is 83 µM.

Regarding `CCOc1ccc2c(=O)nc(N3CCOCC3)oc2c1`, the IC50 is 85 µM. This IC50 and that of the compound before are within 1.5-fold of each other.

`O=c1nc(N2CCOCC2)oc2cc(OCc3ccccn3)ccc12` showed an IC50 of 75 µM.

`Cc1c(OCCBr)ccc2c(=O)nc(N3CCSCC3)oc12` gave a half-inhibitory concentration (IC50) of 75 µM.

`Cc1c(OCCCl)ccc2c(=O)nc(N3CCOCC3)oc12` came in with a 50% inhibitory concentration (IC50) of 36 µM. Against the preceding compound, the IC50 is about 2.1-fold lower.

As to `Cc1c(O)ccc2c(=O)nc(C3CCNCC3)oc12`, the IC50 was ≥ 90 µM.

Compound `O=c1nc(N2CCOCC2)oc2c(OCCBr)cccc12` yielded a half-inhibitory concentration (IC50) of 70 µM.

With `O=c1nc(N2CCOCC2)oc2cccc(OCc3cccnc3)c12`, the 50% inhibitory concentration (IC50) was ≥ 100 µM.

Compound `Cc1c(OCCN2CCN(C)CC2)ccc2c(=O)nc(N3CCSCC3)oc12` returned an IC50 of 47 µM.

As for `O=c1nc(N2CCOCC2)oc2ccc(OCc3cccnc3)cc12`, the IC50 was ≥ 90 µM.

`O=c1nc(N2CCOCC2)oc2ccc(OCc3ccccc3)cc12`: the IC50 is ≥ 100 µM.

On to `CC(C)c1cccc2c(=O)nc(N3CCOCC3)oc12`, for which inhibition was half-maximal at 70 µM (IC50). In other words, the double-digit micromolar range.

On to `Cc1c(OCCN2CCN(C)CC2)ccc2c(=O)nc(N3CCCCC3)oc12`, for which the IC50 amounted to 36 µM.

Compound `O=c1nc(N2CCOCC2)oc2c(OCc3ccncc3)cccc12` displayed an IC50 of 70 µM. Compared with the last compound, the IC50 is about 1.9-fold higher.

As for `O=c1nc(N2CCOCC2)oc2cccc(OCc3ccccc3)c12`, the 50% inhibitory concentration (IC50) was ≥ 100 µM.

Regarding `CN1CCN(CCOc2cccc3c(=O)nc(N4CCOCC4)oc23)CC1`, half-maximal inhibition (IC50) was put at 80 µM.

For the compound `Cc1c(O)ccc2c(=O)nc(N3CCSCC3)oc12`, the concentration for half-maximal inhibition (IC50) is ≥ 100 µM.

With `O=c1nc(N2CCOCC2)oc2cc(OCc3ccncc3)ccc12`, the IC50 was determined as 45 µM.

`O=c1nc(N2CCOCC2)oc2cc(F)ccc12` came in with a 50% inhibitory concentration (IC50) of 80 µM.

Regarding `O=c1nc(N2CCOCC2)oc2c(OCc3cccnc3)cccc12`, it took 22 µM to reach half-maximal inhibition (IC50). Compared with the last compound, the IC50 is about 3.6-fold lower.

Consider `O=c1nc(N2CCOCC2)oc2c(OCCCl)cccc12`, for which it took 60 µM to reach half-maximal inhibition (IC50).

For the compound `Cc1c(OCc2ccccn2)ccc2c(=O)nc(N3CCOCC3)oc12`, the midpoint of inhibition, the IC50, lay at 34 µM. Against the preceding compound, the IC50 is about 1.8-fold lower.

With `Cc1c(OCc2cccnc2)ccc2c(=O)nc(N3CCOCC3)oc12`, the IC50 turned out to be 2 µM. This IC50 lies about 17-fold lower than the previous one.

The values are drawn from ChEMBL document CHEMBL1275280, “Synthesis, structural elucidation and DNA-dependant protein kinase and antiplatelet studies of 2-amino-[5, 6, 7, 8-mono and 7, 8-di-substituted]-1,3-benzoxazines” (Eur J Med Chem, 2010).
